# Legend:
# [1] = biological target: Glutamate NMDA receptor; assay: Displacement of [3H]dichlorokynurenate ([3H]-DCKA) from N-methyl-D-aspartate glutamate receptor 1 in rat cortical membranes; format: cell membranes, Membrane
# [2] = test system: Mus musculus; assay: Compound was tested in vivo (intra peritoneally) in the mouse maximal electroshock convulsion test; format: functional
# In short: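 CD1 mice (Charles River); tonic convulsions induced by maximal electroshock. Most compounds tested in a single run; test variability estimated at about 12%.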
# [3] = biological target: Glutamate receptor ionotropic, AMPA (Rattus norvegicus, UniProt P19490+P19491+P19492+P19493); assay: Displacement of [3H]-AMPA from Ionotropic glutamate receptor AMPA of rat cortical membranes; format: cell membranes, Membrane
# [4] = test system: Mus musculus; assay: Compound was tested in vivo (intra peritoneally) with probenecid in the mouse maximal electroshock convulsion test; format: functional
# In short: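 Maximal electroshock in CD1 mice, scoring tonic convulsions. Animals were pretreated with probenecid 200 mg/kg ip, and the compound was given ip 30 min before shock. ED50 in mg/kg ip.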
# [5] = test system: Mus musculus; assay: Compound was tested in vivo (intravenously) activity in the mouse maximal electroshock convulsion test; format: functional; details: iv
# [6] = test system: Mus musculus; assay: Compound was tested in vivo (intraperitoneally) with probenecid in the mouse maximal electroshock convulsion test
Compound,IC50 [1] [nM],IC50 [3] [nM],"ED50 ([2]; Mus musculus, read-out: ED50) [mg/kg]",ED50 [4] [mg/kg],ED50 [2] [mg/kg],ED50 [5] [mg/kg],ED50 [6] [mg/kg]
CC1(CC(=O)O)c2cc(Cl)c(Cl)cc2-c2nc(O)c(O)nc21 (stereo not drawn),140,1800,> 80,–,–,–,–
CC1(CC(=O)O)c2ccc(Cl)c(Cl)c2-c2nc(O)c(O)nc21 (stereo not drawn),2550,> 10000,> 80,–,–,–,–
CC1(CC(=O)O)c2ccc(OC(F)(F)F)cc2-c2nc(O)c(O)nc21 (stereo not drawn),4300,> 10000,–,–,–,–,–
CC1(CC(=O)O)c2nc(O)c(O)nc2-c2cccc(Cl)c21 (stereo not drawn),79,423,80,–,–,–,–
CC1(CC(=O)O)c2nc(O)c(O)nc2-c2cc(Cl)cc(Cl)c21 (stereo not drawn),24,187,> 80,–,–,–,–
"CC1(CC(=O)O)c2ccc(Cl)cc2-c2nc(O)c(O)nc21 (single isomer, unassigned; (+))",44,1000,–,–,>80,–,–
CC1(CC(=O)O)c2ccc(Cl)cc2-c2nc(O)c(O)nc21 (stereo in doubt; 10i),28,2100,–,–,6.8,–,1.8

# Stronger by IC50 [1], values ahead:
IC50 [1] [nM],IC50 [3] [nM],Compound,"ED50 ([2]; Mus musculus, read-out: ED50) [mg/kg]",ED50 [4] [mg/kg],ED50 [2] [mg/kg],ED50 [5] [mg/kg],ED50 [6] [mg/kg]
21,7000,CCCC1(CC(=O)O)c2ccc(Cl)cc2-c2nc(O)c(O)nc21 (stereo not drawn),1.8,–,–,–,–
21,4600,CC1(CC(=O)O)c2ccccc2-c2nc(O)c(O)nc21 (stereo not drawn),65,2.7,–,–,–
15,1280,CC1(CC(=O)O)c2ccc(F)cc2-c2nc(O)c(O)nc21 (stereo not drawn),> 80,–,–,–,–
12,4500,Cc1ccc2c(c1)-c1nc(O)c(O)nc1C2(C)CC(=O)O (stereo not drawn),23,–,–,–,–
8.3,> 10000,O=C(O)C1Nc2cc(Cl)cc(Cl)c2S(=O)(=O)N1Cc1cccc(Br)c1 (stereo not drawn),–,–,–,–,–
5,10000,"CC1(CC(=O)O)c2ccc(Cl)cc2-c2nc(O)c(O)nc21 (single isomer, unassigned; (-))",–,–,4.5,2,–
4,766,O=c1[nH]c2cc(Cl)c(Cl)c([N+](=O)[O-])c2[nH]c1=O [LICOSTINEL],22.5,–,–,–,–
